Four compounds from ChEMBL document CHEMBL1158857, “New steroidal alkaloids from Buxus longifolia” (1997) can be followed below.

Assay [1] relates to Salmonella typhi. Nature of the assay: (§1) Antibacterial activity against Salmonella typhi assessed per 100 uL of nutrient broth after 24 hrs by tube broth dilution method. The class given is functional, Salmonella enterica subsp. enterica serovar Typhi. An outline of the steps:
(§2)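 Tube broth dilution in nutrient broth against sensitive Salmonella typhi: 0.1 mL culture (10^4-10^6 cells/mL) was added to tubes holding 1 mL of test sample at different concentrations plus 1 mL nutrient broth. Tubes were incubated 24 h at 37 °C, growth inhibition was observed, and MIC was recorded. Ampicillin was run the same way as the standard.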

For assay [2], the system named is Salmonella typhi. Nature of the assay: Antibacterial activity against Salmonella typhi at 200 ug/100 uL after 24 hrs by tube broth dilution method. Also noted: unit not given here. The class given is functional, Salmonella enterica subsp. enterica serovar Typhi.
Assay [3] concerns Salmonella typhi. The assay is described as §1. The class given is functional, Salmonella enterica subsp. enterica serovar Typhi. Summed up: as §2
The source holds these as a separate data set.

For assay [4], the system named is Pseudomonas aeruginosa. Description: Antibacterial activity against Pseudomonas aeruginosa assessed per 100 uL of nutrient broth after 24 hrs by tube broth dilution method. The class given is functional. Summed up:
(§3)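 Tube broth dilution in nutrient broth. Sensitive bacterial culture (0.1 mL of 10^4-10^6 cells/mL) added to tubes holding 1 mL test sample at different concentrations plus 1 mL nutrient broth. Incubated 24 h at 37 °C, then growth inhibition scored visually. Ampicillin run the same way as reference. Minimum inhibitory concentration taken from the dilution series.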

In assay [5] the test system is Salmonella typhi. Description: Antibacterial activity against Salmonella typhi at 100 ug/100 uL after 24 hrs by tube broth dilution method. The class given is functional, Salmonella enterica subsp. enterica serovar Typhi. Set-up: unit not given here.
Assay [6] relates to Pseudomonas aeruginosa. Description: Antibacterial activity against Pseudomonas aeruginosa at 100 ug/100 uL after 24 hrs by tube broth dilution method. The class given is functional.
The subject of assay [7] is Pseudomonas aeruginosa. Nature of the assay: Antibacterial activity against Pseudomonas aeruginosa at 200 ug/100 uL after 24 hrs by tube broth dilution method. The class given is functional.
Assay [8] relates to Shigella flexneri. Nature of the assay: Antibacterial activity against Shigella flexneri at 200 ug/100 uL after 24 hrs by tube broth dilution method. The class given is functional.
Assay [9] deals with Escherichia coli. Nature of the assay: Antibacterial activity against Escherichia coli at 100 ug/100 uL after 24 hrs by tube broth dilution method. The class given is functional.
Assay [10] concerns Shigella flexneri. Nature of the assay: Antibacterial activity against Shigella flexneri at 100 ug/100 uL after 24 hrs by tube broth dilution method. The class given is functional.
The subject of assay [11] is Escherichia coli. Description: Antibacterial activity against Escherichia coli at 200 ug/100 uL after 24 hrs by tube broth dilution method. The class given is functional.
The test system of assay [12] is Escherichia coli. Description: Antibacterial activity against Escherichia coli assessed per 100 uL of nutrient broth after 24 hrs by tube broth dilution method. The class given is functional. Summed up: as §3

In the case of `CN[C@@H](C)[C@H]1[C@H](O)C[C@@]2(C)[C@@H]3CC[C@H]4C(C)(C)[C@@H](N(C)C)C=C[C@@]45C[C@@]35CC[C@]12C` [BUXASAMARINE], the MIC amounted to 100 µg in assay [1], 150 µg in [3] and 50 µg in assay [4]. The “inhibition zone (IZ)” value in assay [2] is 8; in [5], 6; in assay [6], 7 mm; in [7] it was 9 mm; in assay [8] it was 7 mm.

With `CC1(C)S[C@@H]2[C@H](NC(=O)[C@H](N)c3ccccc3)C(=O)N2[C@H]1C(=O)O` [AMPICILLIN], the MIC in assay [1] stood at 30 µg; in assay [3] it was 30 µg; in assay [4], 40 µg. In addition, the inhibition zone (IZ) in assay [9] turned out to be 11 mm; in [10], 11 mm; in assay [6], 11 mm; in [7] it was 11 mm; in assay [8], 11 mm; in assay [11], 12 mm.

`CC(=O)O[C@@H]1C[C@@]2(C)[C@@H]3C[C@@H]4OC[C@]5(C)[C@@H](NC(=O)c6ccccc6)CCC(=CC3=CC[C@]2(C)[C@H]1[C@H](C)N(C)C)[C@@H]45` [CYCLOBUXEINE F]: the MIC is 100 µg in assay [1], 100 µg in assay [3] and 10 µg in assay [4]. Moreover, the “inhibition zone (IZ)” value in assay [2] is 8; in assay [5], 7; in assay [10], 7 mm; in [6] it was 6 mm; in assay [7], 8 mm; in assay [8] it was 7 mm.

Take `C=C1[C@@H](N(C)C(C)=O)CC[C@]23C[C@]24CC[C@]2(C)[C@@H]([C@H](C)NC)CC[C@@]2(C)[C@@H]4CC[C@@H]13` [CYCLOBUXAMIDINE]: the MIC in assay [1] stood at 150 µg; in assay [12] it was 200 µg. Besides, the figures for the “inhibition zone (IZ)” value in assay [2], in assay [5] and in assay [11] were 6, 6 and 6 mm, respectively.
